In ChEMBL document CHEMBL3632484, “Synthesis and preliminary biological evaluation of a small library of hybrid compounds based on Ugi isocyanide multicomponent reactions with a marine natural product scaffold” (Bioorg Med Chem Lett, 2015):
Values after ≈ are worked out from the molar mass of the structure shown.

Legend:
[1] = system: Mycobacterium tuberculosis; assay: Antimycobacterial activity against Mycobacterium tuberculosis H37Rv ATCC 27294 by microplate alamar blue assay; assay type: functional
Outline: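 Minimum inhibitory concentration by microplate Alamar blue assay against the H37Rv laboratory strain, reported in μg/mL as the mean of three experiments.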

[2] = system: Plasmodium falciparum; assay: Antiplasmodial activity against chloroquine-susceptible Plasmodium falciparum 3D7 infected in human O+ erythrocytes after 72 hrs by SYBR Green based parasite proliferation assay; assay type: functional, organism-based; conditions: 3D7, 72 h
[3] = system: Vero; assay: Cytotoxicity against African green monkey Vero cells; assay type: cell-based; conditions: Chlorocebus sabaeus
Outline: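 IC50 in mammalian Vero cells, reported in nM as the mean of three experiments.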

[4] = Selectivity index, ratio of IC50 for African green monkey Vero cells to IC50 for chloroquine-susceptible Plasmodium falciparum 3D7; assay type: toxicity, cell-based; conditions: read-out: Ratio IC50
Outline: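 Index calculated as Vero cell IC50 divided by the IC50 against chloroquine-susceptible P. falciparum 3D7. The 3D7 IC50 is the concentration giving 50% parasite survival, reported in nM as the mean ± standard error of three experiments.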

[5] = Antineuroinflammatory activity in LPS-primed rat neonatal microglia assessed as inhibition of PMA-stimulated release of O2- after 70 mins; assay type: functional
Outline: (§1)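 Rat microglia primed with E. coli LPS, then stimulated with PMA (1 μM) for 70 min. Release of superoxide (O2–) and of TXB2 is measured, and the IC50 is the concentration that inhibits release. Short-term viability is checked in parallel by LDH release (LDH50 = 50% of total cellular LDH). Data come from 1–4 independent experiments.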

[6] = Antineuroinflammatory activity in LPS-primed rat neonatal microglia assessed as inhibition of PMA-stimulated release of TXB2 after 70 mins; assay type: functional; outline: as §1
[7] = Cytotoxicity against rat neonatal microglia assessed as cell viability by lactate dehydrogenase release assay; conditions: read-out: LD50 (the source's name)
Outline: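 Rat microglia were primed with E. coli LPS and then stimulated with PMA (1 μM) for about 70 min. LDH release was measured as short-term viability. LDH50 is the concentration causing release of 50% of the total cellular LDH content. Data come from 1–4 independent experiments.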

Row | SMILES | MIC [1] | IC50 [2] | IC50 [3] | selectivity ratio [4] | IC50 [5] | IC50 [6] | CC50 [7]
1 | [C-]#[N+][C@@]12CCC(=C)[C@H]3[C@H](CC(C)(C)NC(=O)CN(CCC(C)C)C(=O)c4ccncc4)C[C@H](C)[C@@H](CC[C@@H]1C)[C@@H]32 | 14.9 µg/mL (≈ 27.2 µM) | 11.5 nM | 19800 nM | 1720 | > 10000 nM | 3000 nM | > 10000 nM
2 | [C-]#[N+][C@@]12CCC(=C)[C@H]3[C@H](CC(C)(C)NC(=O)CN(CCNc4ccnc5cc(Cl)ccc45)C(C)=O)C[C@H](C)[C@@H](CC[C@@H]1C)[C@@H]32 | 17.9 µg/mL (≈ 29 µM) | 11.1 nM | 28600 nM | 2570 | 1700 nM | 800 nM | 5000 nM
3 | [C-]#[N+][C@@]12CCC(=C)[C@H]3[C@H](CC(C)(C)NC(=O)CN(CCNc4ccnc5cc(Cl)ccc45)C(=O)c4ccncc4)C[C@H](C)[C@@H](CC[C@@H]1C)[C@@H]32 | 52 µg/mL (≈ 76.3 µM) | 3.6 nM | 25800 nM | 7150 | 5000 nM | 900 nM | 5000 nM
4 | [C-]#[N+][C@@]12CCC(=C)[C@H]3[C@H](CC(C)(C)NC(=O)CNC(=O)c4ccncc4)C[C@H](C)[C@@H](CC[C@@H]1C)[C@@H]32 | 102 µg/mL (≈ 214 µM) | 6.3 nM | – | – | > 10000 nM | 1100 nM | > 10000 nM
5 | [C-]#[N+][C@@]12CCC(=C)[C@H]3[C@H](CC(C)(C)NC(=O)C(c4ccccc4)N(CCC(C)C)C(=O)c4ccncc4)C[C@H](C)[C@@H](CC[C@@H]1C)[C@@H]32 (mixture of isomers) | 56.4 µg/mL | 13 nM | 49200 nM | 3780 | > 10000 nM | 100 nM | > 10000 nM
6 | [C-]#[N+]C(C)(C)C[C@@H]1C[C@H](C)[C@H]2CC[C@H](C)[C@@]3([N+]#[C-])CCC(=C)[C@@H]1[C@H]23 [DIISOCYANOAMPHILECTENE] | 3.2 µg/mL (≈ 9.86 µM) | 1.2 nM | 99700 nM | 83100 | > 10000 nM | 230 nM | > 10000 nM
7 | NNC(=O)c1ccncc1 [ISONIAZID] | 0.44 µg/mL (≈ 3.21 µM) | – | – | – | – | – | –
